Only some compounds are listed: those with a hit (about 1.1% of all), similar ones and a draw of the others.
Hep lipid drop = inhibitors of hepatocyte lipid droplet formation, primary screen, imaging, high-throughput imaging, BODIPY stain; inhibition, % at 6.5 µM; AID 1656, 2009; 0.4% of 240,000 active; AML12 mouse hepatocytes, oleate lipid droplets;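 active means lipid droplet intensity inhibited by at least 50%, with more than 500 cells counted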
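Assay system: AML12 mouse liver cells | Compound: 6.5 µM single-point dosing | Schedule: Overnight exposure | Technique: Fluorescence imaging, 20x objective, two fields per well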
FXIa inh 1536 = human FXIa protease inhibitors, primary screen, biochemical, 1536-well. 0.14% of 220,000 active. purified FXIa, Boc-Glu-Ala-Arg-AMC fluorogenic substrate. inhibition, % at 5 µM. Coagulation factor XI (Homo sapiens), P03951;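 active means inhibition of at least 40%; inactive means inhibition below 40%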;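 further: fluorescence of freed AMC excited at 355 nm; 0% = enzyme without compound and 100% = no enzyme blank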
Target sequence (P03951 19-387 limits assumed): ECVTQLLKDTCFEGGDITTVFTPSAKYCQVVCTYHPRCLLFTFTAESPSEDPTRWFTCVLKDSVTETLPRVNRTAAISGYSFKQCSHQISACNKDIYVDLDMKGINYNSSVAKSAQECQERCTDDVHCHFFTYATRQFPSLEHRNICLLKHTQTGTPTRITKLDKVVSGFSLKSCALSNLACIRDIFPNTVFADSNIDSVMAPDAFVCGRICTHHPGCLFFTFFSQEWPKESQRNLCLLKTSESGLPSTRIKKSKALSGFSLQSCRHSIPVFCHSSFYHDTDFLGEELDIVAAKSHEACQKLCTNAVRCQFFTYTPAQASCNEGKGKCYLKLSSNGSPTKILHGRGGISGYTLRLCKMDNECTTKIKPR
Target sequence (P03951 388-625 limits assumed): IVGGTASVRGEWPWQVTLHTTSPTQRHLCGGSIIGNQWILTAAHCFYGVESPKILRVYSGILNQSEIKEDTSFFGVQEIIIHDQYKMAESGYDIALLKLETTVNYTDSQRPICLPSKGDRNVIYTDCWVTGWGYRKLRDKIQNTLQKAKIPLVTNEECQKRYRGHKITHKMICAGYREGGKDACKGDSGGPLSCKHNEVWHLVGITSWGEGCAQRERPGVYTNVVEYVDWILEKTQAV
hK5 inh = human KLK5 protease inhibitors, primary screen, biochemical, 1536-well. Kallikrein-5 (Homo sapiens), Q9Y337. recombinant hK5, fluorogenic AMC substrate cleavage. inhibition, % at 5 µM. 0.59% of 210,000 active;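 active means inhibition of 40% or more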;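 further: 0% = enzyme controls without compound and 100% = no-enzyme blanks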
FXIIa inh = human FXIIa protease inhibitors, primary screen, biochemical, 1536-well; AID 800, 2007; 0.3% of 220,000 active; inhibition, % at 5 µM; Coagulation factor XII (Homo sapiens), P00748; purified FXIIa, Boc-QGR-AMC fluorogenic substrate, 2 h; in the data active means inhibition above about 40%;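 further: 0% = enzyme with no compound and 100% = blank without enzyme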
Thrombin inh = human alpha-thrombin inhibitors, primary screen, counter-screen for coagulation protease inhibitor project, biochemical, 1536-well, fluorogenic AMC substrate; 0.26% of 220,000 active; Prothrombin (Homo sapiens), P00734; Boc-VPR-AMC fluorogenic substrate cleavage; inhibition, % at 5 µM;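 active means inhibition at or above 40%; inactive means inhibition below 40%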;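 further: 0% = enzyme with no compound and 100% = wells without enzyme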
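Material: human alpha-thrombin protein; Also added: Boc-VPR-AMC substrate, 15 µM final; Timing: enzyme reaction carried out at room temperature; Signal: fluorescence, ex 355 nm, em 460 nm; Measure: % inhibition of thrombin; Controls: enzyme without compound as high, wells lacking enzyme as low.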
Calb biofilm kill = clotrimazole potentiators killing C. albicans biofilm, primary screen, 4-compound mixtures; inhibition, % at 7.6 µM; C. albicans biofilm persisters + clotrimazole, fluorescence viability; primary screen in compound mixtures of four per well; 0.02% of 120,000 active;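 active means inhibition above 30.3% in the primary screen of four-compound pools, then above 30% when the compound was retested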;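 further: compounds exposed to preformed 24 h biofilms for 48 h; 0% = untreated biofilm control and 100% = clotrimazole plus chlorhexidine kill blank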
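Probe or stimulus – Clotrimazole 50 µg/mL co-treatment · System – C. albicans biofilms · Schedule – 24 h biofilm formation, then 48 h compound exposure, 37 °C · Evaluation – percent inhibition of biofilm viability · Technique – 2-h Alamar Blue fluorescence, 535/590 nm excitation/emission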
Hep lipid conf = hepatocyte lipid droplet accumulation inhibitors, confirmation, imaging, AML12 mouse hepatocytes, single concentration, high-content; shares compounds with Hep lipid drop; BODIPY lipid droplet imaging; droplets induced with 100 µM oleic acid; inhibition, % at 5.2 µM; 65% of 870 active;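 active means inhibition of lipid droplet metric at least 50%, with more than 300 cells in each of four replicates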;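 further: plate controls were DMSO with oleic acid for no effect and 5 µM Triacsin-C for full effect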
AML12 cytotox = AML12 hepatocyte cytotoxicity, counter-screen for hepatic lipid droplet formation project, imaging, DAPI nuclear morphology imaging; AID 463200, 2010; 3% of 870 active; AML12 mouse hepatocytes; hits give high values; cells fed 100 µM oleate overnight; z-score at 5 µM; shares compounds with Hep lipid drop; in the data active means z-score above about 6.3;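 further: compound exposure lasted overnight at 37 °C before fixation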
AML12 tox conf = AML12 hepatocyte cytotoxicity, confirmation, cytotoxicity control for hepatic lipid droplet formation project, cell-based, single concentration | AML12 mouse hepatocyte viability, ATP luminescence; cells loaded with 100 µM oleic acid | cytotoxicity, % at 50 µM | 530 tested, under 10 active | shares compounds with Hep lipid drop | AID 463219, 2010;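 active means cytotoxicity above 50% in each of four replicates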;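 further: compound exposure lasted overnight at 37 °C before the ATP read; 0% = DMSO-treated cells and 100% = wells with no cells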
An asterisk follows results filed as active; . = not tested or not shown.

SMILES | Hep lipid drop | FXIa inh 1536 | hK5 inh | FXIIa inh | Thrombin inh | Calb biofilm kill | Hep lipid conf | AML12 cytotox | AML12 tox conf
CCCCNC(=O)C1CCN(C(=O)Nc2ccc(C)cc2)CC1 | 62* | -4 | -11 | 6 | -4 | 12 | 57* | 0.85 | .
COc1cccc(CNC(=O)CCCc2c[nH]c3ccccc23)c1 | 64* | . | . | . | . | . | 69* | 0.22 | 17
COc1ccccc1N1CCN(C(=O)CNC(=O)c2cn(-c3ccccc3OC)c(=O)c3ccccc23)CC1 | 2 | -1 | 2 | 9 | 101* | 13 | . | . | .
O=C(CCCn1cncn1)N1CCCC(N2CCN(c3ccccc3F)CC2)C1 (stereo not drawn) | -1 | . | . | . | . | . | . | . | .
Cc1c(Cl)sn(-c2ccc(Cl)cc2)c1=O | 59* | -8 | -19 | -3 | -5 | 12 | -13 | 11* | .
COC(=O)c1ccc(C2NC(=O)c3c(sc(C)c3C)N2)cc1 (stereo not drawn) | 1 | 1 | -10 | 3 | -8 | 14 | . | . | .
CC1(C)Oc2ccc3ccc(=O)oc3c2/C(=C/Nc2ccc(O)cc2)C1=O | 56* | 3 | 5 | 11 | 4 | 6 | 94* | -0.42 | -12
Cc1ccc(C(C(=O)NC2CCCCC2)N(C(=O)c2csnn2)C2CCCC2)o1 (stereo not drawn) | 52* | -5 | 7 | -14 | 0 | . | 81* | -0.24 | 13
Cc1ccc(C(=O)NC(=S)Nc2ccc(NC(=O)c3cccs3)cc2)cc1[N+](=O)[O-] | 17 | -2 | -1 | 5 | -5 | 6 | . | . | .
C=CCN(C(=O)c1csnn1)C(C(=O)NC1CCCCC1)c1ccccc1F (stereo not drawn) | 56* | . | . | . | . | . | 93* | -0.66 | 12
Cc1ccc(S(=O)(=O)N2CCN(Cc3cc(C(C)(C)C)ccc3O)CC2)cc1 | -10 | . | . | . | . | . | . | . | .
O=C(CSc1nnc(NC(=O)c2cccc(F)c2)s1)NC1CCCC1 | 1 | . | . | . | . | . | . | . | .
CCc1ccccc1NC(=O)COc1ccc(C(=S)N2CCCC2)cc1 | 55* | 0 | -9 | 4 | 6 | -8 | 38 | 0.095 | .
CCOC(=O)c1ccc(NC(=O)COc2ccc(S(=O)(=O)NC(C)(C)C)cc2)cc1 | 96* | 1 | -9 | 6 | -4 | 7 | 107* | -0.023 | 3
CCOc1cc(/C=N\Nc2nc(Nc3ccccc3)nc(N3CCOCC3)n2)ccc1OC(=O)c1ccco1 | 132* | 2 | 0 | 5 | -8 | 19 | 109* | 20* | .
O=C(N/N=C/c1cc(Br)cc([N+](=O)[O-])c1O)c1ccc(NC(=O)c2ccc(F)cc2)cc1 | -5 | . | . | . | . | . | . | . | .
NNC(=O)C(Cc1c[nH]c2ccccc12)NC(=O)c1ccccc1 (stereo not drawn) | 2 | 0 | 3 | 7 | 1 | 4 | . | . | .
CCCOc1ccc(-c2csc(NC(=O)CN3C(=O)CCC3=O)n2)cc1 | 95* | 9 | -2 | 15 | -12 | 1 | 109* | -0.43 | .
Cc1oc2c(Cl)c(Cl)c(O)c(CN(C)C)c2c1C(=O)c1ccc(Cl)cc1 | -7 | . | . | . | . | . | . | . | .
COc1ccc(C2c3cc(OC)c(OC)cc3CCN2C(=O)c2ccccc2)cc1OC (stereo not drawn) | -1 | . | . | . | . | . | . | . | .
CCOC(=O)c1sc(NC(=O)CSc2nc3ccccc3o2)c(C(=O)OCC)c1C | -9 | 6 | -17 | 13 | -2 | 19 | . | . | .
CC(=O)Nc1ccccc1C(=O)C(=O)Nc1ccc(C(=O)N2CCOCC2)cc1 | 5 | -1 | -1 | 8 | -2 | 14 | . | . | .

Source: PubChem
